Measured values taken from ChEMBL document CHEMBL1137710, “Synthesis and in vitro antitumor activity of new quinoxaline derivatives” (2009).

Legend:
Assay type in all cases: functional
[1] = Growth inhibition of human […] cells after 48 hrs by sulforhodamine B assay
In short: (§1)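 NCI 60-human-tumor-cell-line panel, with compounds tested over a 5-log dose range. Values are taken from dose-response curves as log10 molar concentrations: GI50 is 50% net growth inhibition, TGI is total growth inhibition, and LC50 is 50% net cell death.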

SK-MEL-2 = experiment: Growth inhibition of human SK-MEL-2 cells after 48 hrs by sulforhodamine B assay; conditions: SK-MEL-2, 48 h; in short: as §1
NCI-H23 = experiment: Growth inhibition of human NCI-H23 cells after 48 hrs by sulforhodamine B assay; conditions: NCI-H23, 48 h; in short: as §1
SF-295 = experiment: Growth inhibition of human SF295 cells after 48 hrs by sulforhodamine B assay; conditions: SF-295, 48 h; in short: as §1
IGROV-1 = experiment: Growth inhibition of human IGROV1 cells after 48 hrs by sulforhodamine B assay; conditions: IGROV-1, 48 h; in short: as §1
[2] = Growth inhibition of human Hs 578T cells after 48 hrs by sulforhodamine B assay; in short: as §1
NCI-H460 = experiment: Anticancer activity against human NCI-H460 cells assessed as cell growth at 100 uM after 48 hrs by sulforhodamine B assay; conditions: NCI-H460, 48 h, read-out: Activity
SK-MEL-28 = experiment: Growth inhibition of human SK-MEL-28 cells after 48 hrs by sulforhodamine B assay; conditions: SK-MEL-28, 48 h; in short: as §1
MDA-MB-435 = experiment: Growth inhibition of human MDA-MB-435 cells after 48 hrs by sulforhodamine B assay; conditions: MDA-MB-435, 48 h; in short: as §1
SK-MEL-5 = experiment: Growth inhibition of human SK-MEL-5 cells after 48 hrs by sulforhodamine B assay; conditions: SK-MEL-5, 48 h; in short: as §1
COLO 205 = experiment: Growth inhibition of human COLO205 cells after 48 hrs by sulforhodamine B assay; conditions: COLO 205, 48 h; in short: as §1
NCI-H322M = experiment: Growth inhibition of human NCI-H322M cells after 48 hrs by sulforhodamine B assay; in short: as §1
SW-620 = experiment: Growth inhibition of human SW620 cells after 48 hrs by sulforhodamine B assay; conditions: SW-620, 48 h
In short: (§2)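 Run in the NCI 60-human-tumour-cell-line panel, tested over a 5-log dose range. Dose–response curves gave three values per cell line, each as a log10 molar concentration: GI50 (50% inhibition of net cell growth), TGI (total inhibition of net growth) and LC50 (50% net cell death). The mean graph midpoint is the arithmetic mean over all lines, with insensitive lines entered at the highest concentration tested.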

OVCAR-5 = experiment: Growth inhibition of human OVCAR5 cells after 48 hrs by sulforhodamine B assay; conditions: OVCAR-5, 48 h; in short: as §1
SNB-19 = experiment: Growth inhibition of human SNB19 cells after 48 hrs by sulforhodamine B assay; conditions: SNB-19, 48 h; in short: as §2
U-251 = experiment: Growth inhibition of human U251 cells after 48 hrs by sulforhodamine B assay; conditions: U-251, 48 h; in short: as §2
SF-268 [3] = experiment: Anticancer activity against human SF268 cells assessed as cell growth at 100 uM after 48 hrs by sulforhodamine B assay; conditions: SF-268, 48 h, read-out: Activity
A549 = experiment: Growth inhibition of human A549 cells after 48 hrs by sulforhodamine B assay; conditions: A549, 48 h; in short: as §1
SR = experiment: Growth inhibition of human SR cells after 48 hrs by sulforhodamine B assay; in short: as §2
UACC-257 = experiment: Growth inhibition of human UACC257 cells after 48 hrs by sulforhodamine B assay; conditions: UACC-257, 48 h; in short: as §2
PC-3 = experiment: Growth inhibition of human PC3 cells after 48 hrs by sulforhodamine B assay; conditions: PC-3, 48 h; in short: as §1
MCF7 [4] = experiment: Growth inhibition of human MCF7 cells after 48 hrs by sulforhodamine B assay; conditions: MCF7, 48 h; in short: as §1
SF-268 [5] = experiment: Growth inhibition of human SF268 cells after 48 hrs by sulforhodamine B assay; conditions: SF-268, 48 h; in short: as §1
MCF7 [6] = experiment: Anticancer activity against human MCF7 cells assessed as cell growth at 100 uM after 48 hrs by sulforhodamine B assay; conditions: MCF7, 48 h, read-out: Activity
OVCAR-8 = experiment: Growth inhibition of human OVCAR8 cells after 48 hrs by sulforhodamine B assay; conditions: OVCAR-8, 48 h; in short: as §1
LOX IMVI = experiment: Growth inhibition of human LOXIMVI cells after 48 hrs by sulforhodamine B assay; in short: as §1
DU-145 = experiment: Growth inhibition of human DU145 cells after 48 hrs by sulforhodamine B assay; conditions: DU-145, 48 h; in short: as §1
RXF 393 = experiment: Growth inhibition of human RXF393 cells after 48 hrs by sulforhodamine B assay; conditions: RXF 393, 48 h; in short: as §1
[7] = read-out: pLC50 (the source's name) (converted)

SMILES: COc1ccc(CNc2nc3cc(N)cc(N)c3nc2-c2ccccc2)cc1OC
- GI50 [1]: 2.14 µM
- LC50 [1]: > 100 µM
- TGI ([1]; read-out: pTGI (converted)): 7.24 µM
- GI50 (SK-MEL-2): 8.71 µM
- CC50 (SK-MEL-2; [7]): > 100 µM
- TGI (SK-MEL-2; read-out: pTGI (converted)): 30.2 µM
- GI50 (NCI-H23): 17 µM
- LC50 (50% net cell kill concentration) (NCI-H23): 91.2 µM
- TGI (NCI-H23; read-out: pTGI (converted)): 39.8 µM
- GI50 (SF-295): 13.2 µM
- LC50 (50% net cell kill) (SF-295): 58.9 µM
- TGI (SF-295; read-out: pTGI (converted)): 28.2 µM
- GI50 (IGROV-1): 11.5 µM
- CC50 (IGROV-1; [7]): > 100 µM
- TGI (IGROV-1; read-out: pTGI (converted)): 40.7 µM
- GI50 [2]: 33.9 µM
- CC50 [2, 7]: > 100 µM
- TGI ([2]; read-out: pTGI (converted)): > 100 µM
- growth at 100 µM (NCI-H460): 3%
- GI50 (SK-MEL-28): 13.5 µM
- CC50 (SK-MEL-28; [7]): 67.6 µM
- TGI (SK-MEL-28; read-out: pTGI (converted)): 30.2 µM
- GI50 (MDA-MB-435): 1.95 µM
- CC50 (MDA-MB-435; [7]): 8.51 µM
- TGI (MDA-MB-435; read-out: pTGI (converted)): 4.07 µM
- GI50 (SK-MEL-5): 10 µM
- CC50 (SK-MEL-5; [7]): 77.6 µM
- TGI (SK-MEL-5; read-out: pTGI (converted)): 27.5 µM
- GI50 (COLO 205): 7.94 µM
- LC50 (50% net cell kill) (COLO 205): > 100 µM
- TGI (COLO 205; read-out: pTGI (converted)): > 100 µM
- GI50 (NCI-H322M): 22.9 µM
- LC50 (NCI-H322M): 100 µM
- TGI (NCI-H322M; read-out: pTGI (converted)): 47.9 µM
- GI50 (SW-620): 5.25 µM
- CC50 (SW-620; [7]): > 100 µM
- TGI (SW-620; read-out: pTGI (converted)): > 100 µM
- GI50 (OVCAR-5): 20.9 µM
- CC50 (OVCAR-5; [7]): 81.3 µM
- TGI (OVCAR-5; read-out: pTGI (converted)): 41.7 µM
- GI50 (SNB-19): 25.7 µM
- LC50 (SNB-19): > 100 µM
- TGI (SNB-19; read-out: pTGI (converted)): > 100 µM
- GI50 (U-251): 17 µM
- LC50 (50% net cell kill) (U-251): 89.1 µM
- TGI (U-251; read-out: pTGI (converted)): 38.9 µM
- growth at 100 µM (SF-268 [3]): 47%
- GI50 (A549): 20.9 µM
- LC50 (A549): > 100 µM
- TGI (A549; read-out: pTGI (converted)): 50.1 µM
- GI50 (SR): 3.31 µM
- LC50 (concentration giving 50% net cell death) (SR): > 100 µM
- TGI (SR; read-out: pTGI (converted)): 18.2 µM
- GI50 (UACC-257): 12.9 µM
- CC50 (UACC-257; [7]): 55 µM
- TGI (UACC-257; read-out: pTGI (converted)): 26.9 µM
- GI50 (PC-3): 8.32 µM
- CC50 (PC-3; [7]): 83.2 µM
- TGI (PC-3; read-out: pTGI (converted)): 27.5 µM
- GI50 (MCF7 [4]): 25.7 µM
- CC50 (MCF7 [4]; [7]): > 100 µM
- TGI (MCF7 [4]; read-out: pTGI (converted)): > 100 µM
- GI50 (SF-268 [5]): 14.8 µM
- LC50 (SF-268 [5]): > 100 µM
- TGI (SF-268 [5]; read-out: pTGI (converted)): 60.3 µM
- growth at 100 µM (MCF7 [6]): 0%
- GI50 (OVCAR-8): 6.76 µM
- CC50 (OVCAR-8; [7]): > 100 µM
- TGI (OVCAR-8; read-out: pTGI (converted)): 33.9 µM
- GI50 (LOX IMVI): 3.09 µM
- LC50 (LOX IMVI): > 100 µM
- TGI (LOX IMVI; read-out: pTGI (converted)): 14.1 µM
- GI50 (DU-145): 0.46 µM
- CC50 (DU-145; [7]): > 100 µM
- TGI (DU-145; read-out: pTGI (converted)): 87.1 µM
- GI50 (RXF 393): 19.1 µM
- CC50 (RXF 393; [7]): > 100 µM
- TGI (RXF 393; read-out: pTGI (converted)): > 100 µM
